The source made the active and inactive calls. No cut-off for these calls is given here.
How the values were obtained:
[1] = target: Activin receptor type-1 (Homo sapiens) (UniProt Q04771); assay: Inhibition of human ACVR1 (188 to 509 residues) expressed in bacterial expression system assessed as enzyme activity at 10 uM by KINOMEScan assay relative to control; parameters: scale not given: the % may be the effect or the level left
Outline: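 In vitro ATP-site competition binding assay (KinomeScan) across a panel of 456 kinases. Compound was tested at 1 and 10 μM. The read-out is the binding inhibition score relative to control.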

[2] = target: T1, Mitogen-activated protein kinase kinase kinase 7 (Homo sapiens) (UniProt O43318); assay: Inhibition of TAK1 in RA patient-derived synovial fibroblasts assessed as inhibition of IL-1alpha-induced cytokine secretion at 3 uM preincubated for 3 hrs followed by IL-1alpha stimulation measured after 18 hrs by sandwich immunoassay
T1 sequence (whole entry): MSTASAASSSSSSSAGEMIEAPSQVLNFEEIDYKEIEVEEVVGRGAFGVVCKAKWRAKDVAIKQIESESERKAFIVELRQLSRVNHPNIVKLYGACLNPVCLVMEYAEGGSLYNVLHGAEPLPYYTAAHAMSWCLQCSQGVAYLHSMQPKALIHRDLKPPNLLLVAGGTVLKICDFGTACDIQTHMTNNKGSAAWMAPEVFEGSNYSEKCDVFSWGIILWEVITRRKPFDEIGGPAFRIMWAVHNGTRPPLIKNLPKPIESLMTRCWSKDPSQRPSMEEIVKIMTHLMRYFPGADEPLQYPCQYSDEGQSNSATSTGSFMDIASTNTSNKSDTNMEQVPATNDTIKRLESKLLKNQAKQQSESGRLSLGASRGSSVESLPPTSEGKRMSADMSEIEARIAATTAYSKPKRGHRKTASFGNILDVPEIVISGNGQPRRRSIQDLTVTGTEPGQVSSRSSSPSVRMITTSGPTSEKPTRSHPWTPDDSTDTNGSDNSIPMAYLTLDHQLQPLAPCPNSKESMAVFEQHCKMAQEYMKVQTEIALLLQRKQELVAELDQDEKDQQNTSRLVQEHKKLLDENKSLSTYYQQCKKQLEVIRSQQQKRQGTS
Outline: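 Primary RA synovial fibroblasts (donor RA2159) seeded 1000 cells/well and grown ~24 h at 37 °C, 5% CO2. Starved overnight in basal medium, then ~4 h in basal medium with 0.1% BSA. Two adjacent wells pooled per replicate, in biological duplicate. Supernatants diluted 1:3 and run on Luminex 27-plex/21-plex sandwich immunoassays for 48 analytes, with spiked-ligand and mock-supernatant background controls.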

[3] = target: Serine/threonine-protein kinase TBK1 (Homo sapiens) (UniProt Q9UHD2); assay: Inhibition of TBK1 in human SKCO1 cells at 1 uM after 4 hrs using biotin labeled DIKPGNIMR probe by mass-spectrometric analysis relative to control; assay type: cell-based
Chain of Serine/threonine-protein kinase TBK1 (Homo sapiens) (Q9UHD2 whole entry): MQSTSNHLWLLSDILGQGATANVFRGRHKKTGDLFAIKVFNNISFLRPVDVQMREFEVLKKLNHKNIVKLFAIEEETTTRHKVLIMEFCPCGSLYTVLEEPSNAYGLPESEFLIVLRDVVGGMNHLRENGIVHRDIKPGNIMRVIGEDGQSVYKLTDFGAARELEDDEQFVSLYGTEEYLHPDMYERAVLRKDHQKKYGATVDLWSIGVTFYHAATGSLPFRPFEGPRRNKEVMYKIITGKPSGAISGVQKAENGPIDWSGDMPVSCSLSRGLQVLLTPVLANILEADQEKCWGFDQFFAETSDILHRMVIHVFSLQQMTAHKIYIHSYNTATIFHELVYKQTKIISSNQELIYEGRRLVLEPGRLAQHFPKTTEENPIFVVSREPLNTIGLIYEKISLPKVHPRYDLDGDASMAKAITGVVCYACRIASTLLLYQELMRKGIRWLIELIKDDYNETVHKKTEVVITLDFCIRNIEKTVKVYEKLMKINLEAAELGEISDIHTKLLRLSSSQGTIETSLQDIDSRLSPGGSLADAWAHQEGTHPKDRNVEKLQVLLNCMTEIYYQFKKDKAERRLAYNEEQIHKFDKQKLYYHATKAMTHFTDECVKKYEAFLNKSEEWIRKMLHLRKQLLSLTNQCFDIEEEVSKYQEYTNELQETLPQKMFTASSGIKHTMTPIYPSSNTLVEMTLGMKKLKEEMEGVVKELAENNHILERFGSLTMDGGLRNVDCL

[4] = target: Retinaldehyde dehydrogenase 3 (Homo sapiens) (UniProt P47895); assay: Binding affinity to ALDH1A3 in human NCI-H358 cells at 1 uM by mass spectrometry based pull down assay; assay type: cell-based
Chain of Retinaldehyde dehydrogenase 3 (Homo sapiens) (P47895 whole entry): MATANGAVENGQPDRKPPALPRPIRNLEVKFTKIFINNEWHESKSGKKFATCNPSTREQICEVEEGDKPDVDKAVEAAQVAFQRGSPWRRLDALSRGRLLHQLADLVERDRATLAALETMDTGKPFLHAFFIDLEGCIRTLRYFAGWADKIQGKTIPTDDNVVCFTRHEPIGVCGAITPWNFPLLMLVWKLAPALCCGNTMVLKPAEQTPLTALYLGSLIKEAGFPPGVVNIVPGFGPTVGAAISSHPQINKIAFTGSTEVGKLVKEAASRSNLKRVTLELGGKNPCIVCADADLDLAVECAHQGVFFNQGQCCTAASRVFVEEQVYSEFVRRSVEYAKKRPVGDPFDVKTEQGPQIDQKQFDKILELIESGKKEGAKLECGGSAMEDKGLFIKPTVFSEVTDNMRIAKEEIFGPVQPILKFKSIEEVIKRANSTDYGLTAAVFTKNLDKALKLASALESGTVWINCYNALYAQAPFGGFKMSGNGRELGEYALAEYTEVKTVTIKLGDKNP
Outline: (§1)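 NCI-H23 or NCI-H358 cells were grown and lysed. Lysates were incubated overnight at 4 °C with 1 μM biotinylated covalent probe or DMSO, then pulled down on streptavidin beads. Proteins were run on polyacrylamide gels and stained with Coomassie. Bands were excised, digested and identified by mass spectrometry.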

[5] = target: 80S Ribosome (Homo sapiens) (UniProt P08865+P42677+P62753+P15880+P23396+P61247+P62701+P22090+P46782+P62081+P62241+P46781+P46783+P62280+P25398+P62277+P62263+P62841+P62244+P62249+P08708+P62269+P39019+P60866+P63220+P62266+P62847+P62851+P62854+P62979+P62857+P62273+P62861+P39023+P36578+P46777+Q02878+P18124+P62424+P62917+P32969+P27635+P62906+P62913+P30050+P26373+P40429+P50914+P61313+P18621+Q07020+Q02543+P84098+P46778+P35268+P62829+P62750+P83731+P61254+P61353+P46776+P46779+P47914+P62888+P62899+P62910+P49207+P42766+P18077+Q9Y3U8+P83881+P61927+P61513+P63173+P62891+P62945+P05388+P05386); assay: Binding affinity to RPL5 in human NCI-H358 cells at 1 uM by mass spectrometry based pull down assay; assay type: cell-based
[6] = target: Small ribosomal subunit protein mS23 (Homo sapiens) (UniProt Q9Y3D9); assay: Binding affinity to MRPS23 in human NCI-H358 cells at 1 uM by mass spectrometry based pull down assay; assay type: cell-based
[7] = target: Aurora kinase B (Homo sapiens) (UniProt Q96GD4); assay: Binding affinity to AURKB in human NCI-H358 cells at 1 uM by mass spectrometry based pull down assay; assay type: cell-based
Chain of Aurora kinase B (Homo sapiens) (Q96GD4 whole entry): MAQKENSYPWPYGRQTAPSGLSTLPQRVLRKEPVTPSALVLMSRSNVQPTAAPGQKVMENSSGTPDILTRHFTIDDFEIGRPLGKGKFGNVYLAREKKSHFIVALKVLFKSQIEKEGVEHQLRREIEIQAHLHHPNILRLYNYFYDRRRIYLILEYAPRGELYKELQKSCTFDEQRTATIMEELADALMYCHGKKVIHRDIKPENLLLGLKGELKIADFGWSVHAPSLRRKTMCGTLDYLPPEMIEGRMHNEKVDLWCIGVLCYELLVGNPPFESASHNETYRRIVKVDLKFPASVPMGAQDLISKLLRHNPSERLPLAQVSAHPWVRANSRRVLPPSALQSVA

[8] = target: MAP kinase-activated protein kinase 5 (Homo sapiens) (UniProt Q8IW41); assay: Binding affinity to MAPKAPK5 in human NCI-H23 cells at 1 uM by mass spectrometry based pull down assay; assay type: cell-based
Chain of MAP kinase-activated protein kinase 5 (Homo sapiens) (Q8IW41 whole entry): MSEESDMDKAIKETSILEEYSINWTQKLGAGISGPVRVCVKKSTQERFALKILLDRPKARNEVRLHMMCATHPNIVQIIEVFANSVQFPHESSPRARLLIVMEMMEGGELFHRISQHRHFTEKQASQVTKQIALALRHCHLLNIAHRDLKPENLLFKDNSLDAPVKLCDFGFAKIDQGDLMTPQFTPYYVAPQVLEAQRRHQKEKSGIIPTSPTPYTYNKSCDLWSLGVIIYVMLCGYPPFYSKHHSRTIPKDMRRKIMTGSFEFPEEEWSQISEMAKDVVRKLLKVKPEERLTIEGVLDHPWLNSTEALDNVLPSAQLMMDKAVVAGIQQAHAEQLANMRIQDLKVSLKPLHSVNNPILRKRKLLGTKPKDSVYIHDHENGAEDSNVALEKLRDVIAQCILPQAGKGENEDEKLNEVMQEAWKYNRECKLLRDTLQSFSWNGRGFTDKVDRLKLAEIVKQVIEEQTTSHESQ

[9] = target: COP9 signalosome complex subunit 8 (Homo sapiens) (UniProt Q99627); assay: Binding affinity to COPS8 in human NCI-H23 cells at 1 uM by mass spectrometry based pull down assay; assay type: cell-based
[10] = target: AP2-associated protein kinase 1 (Homo sapiens) (UniProt Q2M2I8); assay: Binding affinity to AAK1 in human NCI-H358 cells at 1 uM by mass spectrometry based pull down assay; assay type: cell-based; outline: as §1
Chain of AP2-associated protein kinase 1 (Homo sapiens) (Q2M2I8 whole entry, looked up): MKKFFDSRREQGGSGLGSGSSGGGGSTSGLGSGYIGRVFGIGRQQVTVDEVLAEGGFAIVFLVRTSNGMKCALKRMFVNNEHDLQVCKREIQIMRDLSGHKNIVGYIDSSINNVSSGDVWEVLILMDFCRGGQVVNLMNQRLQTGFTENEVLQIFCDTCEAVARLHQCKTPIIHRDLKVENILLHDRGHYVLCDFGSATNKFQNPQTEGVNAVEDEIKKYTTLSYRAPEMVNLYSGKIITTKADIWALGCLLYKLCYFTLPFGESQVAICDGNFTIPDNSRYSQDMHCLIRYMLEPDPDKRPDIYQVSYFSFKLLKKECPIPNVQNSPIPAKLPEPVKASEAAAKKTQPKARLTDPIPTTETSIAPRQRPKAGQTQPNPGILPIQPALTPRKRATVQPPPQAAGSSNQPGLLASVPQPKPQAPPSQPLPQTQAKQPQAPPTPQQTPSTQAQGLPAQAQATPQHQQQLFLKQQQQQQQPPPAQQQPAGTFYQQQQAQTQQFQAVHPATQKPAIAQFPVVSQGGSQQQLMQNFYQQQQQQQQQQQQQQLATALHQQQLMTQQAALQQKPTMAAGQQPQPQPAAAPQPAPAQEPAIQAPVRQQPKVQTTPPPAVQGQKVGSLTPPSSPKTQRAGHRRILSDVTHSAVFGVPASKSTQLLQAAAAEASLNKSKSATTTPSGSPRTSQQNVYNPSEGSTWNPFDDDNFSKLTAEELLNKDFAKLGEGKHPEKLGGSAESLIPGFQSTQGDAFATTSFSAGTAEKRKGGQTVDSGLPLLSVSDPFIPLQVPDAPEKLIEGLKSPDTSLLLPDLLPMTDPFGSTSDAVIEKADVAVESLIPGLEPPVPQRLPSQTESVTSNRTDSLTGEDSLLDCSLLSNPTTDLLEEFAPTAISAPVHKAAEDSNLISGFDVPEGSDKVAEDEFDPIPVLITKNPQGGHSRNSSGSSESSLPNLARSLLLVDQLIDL

[11] = target: Proto-oncogene tyrosine-protein kinase Src (Homo sapiens) (UniProt P12931); assay: Binding affinity to SRC in human NCI-H23 cells at 1 uM by mass spectrometry based pull down assay; assay type: cell-based
[12] = target: Tyrosine-protein phosphatase non-receptor type 1 (Homo sapiens) (UniProt P18031); assay: Binding affinity to PTPN1 in human NCI-H23 cells at 1 uM by mass spectrometry based pull down assay; assay type: cell-based
Chain of Tyrosine-protein phosphatase non-receptor type 1 (Homo sapiens) (P18031 whole entry): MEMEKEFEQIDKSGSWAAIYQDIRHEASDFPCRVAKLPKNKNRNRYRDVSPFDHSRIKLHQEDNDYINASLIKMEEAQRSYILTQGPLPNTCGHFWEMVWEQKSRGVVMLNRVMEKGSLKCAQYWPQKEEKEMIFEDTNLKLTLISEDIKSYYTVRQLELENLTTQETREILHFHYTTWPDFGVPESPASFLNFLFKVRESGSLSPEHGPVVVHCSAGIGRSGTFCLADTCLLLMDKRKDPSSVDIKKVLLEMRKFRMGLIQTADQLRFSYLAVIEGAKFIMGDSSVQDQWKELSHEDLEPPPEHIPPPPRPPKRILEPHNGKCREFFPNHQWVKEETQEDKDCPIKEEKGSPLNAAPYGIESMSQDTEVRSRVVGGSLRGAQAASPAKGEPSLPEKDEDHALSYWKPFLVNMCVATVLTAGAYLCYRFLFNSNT

[13] = target: Eukaryotic translation initiation factor 6 (Homo sapiens) (UniProt P56537); assay: Binding affinity to EIF6 in human NCI-H23 cells at 1 uM by mass spectrometry based pull down assay; assay type: cell-based
[14] = target: Plakophilin-1 (Homo sapiens) (UniProt Q13835); assay: Binding affinity to PKP1 in human NCI-H23 cells at 1 uM by mass spectrometry based pull down assay; assay type: cell-based
Chain of Plakophilin-1 (Homo sapiens) (Q13835 whole entry): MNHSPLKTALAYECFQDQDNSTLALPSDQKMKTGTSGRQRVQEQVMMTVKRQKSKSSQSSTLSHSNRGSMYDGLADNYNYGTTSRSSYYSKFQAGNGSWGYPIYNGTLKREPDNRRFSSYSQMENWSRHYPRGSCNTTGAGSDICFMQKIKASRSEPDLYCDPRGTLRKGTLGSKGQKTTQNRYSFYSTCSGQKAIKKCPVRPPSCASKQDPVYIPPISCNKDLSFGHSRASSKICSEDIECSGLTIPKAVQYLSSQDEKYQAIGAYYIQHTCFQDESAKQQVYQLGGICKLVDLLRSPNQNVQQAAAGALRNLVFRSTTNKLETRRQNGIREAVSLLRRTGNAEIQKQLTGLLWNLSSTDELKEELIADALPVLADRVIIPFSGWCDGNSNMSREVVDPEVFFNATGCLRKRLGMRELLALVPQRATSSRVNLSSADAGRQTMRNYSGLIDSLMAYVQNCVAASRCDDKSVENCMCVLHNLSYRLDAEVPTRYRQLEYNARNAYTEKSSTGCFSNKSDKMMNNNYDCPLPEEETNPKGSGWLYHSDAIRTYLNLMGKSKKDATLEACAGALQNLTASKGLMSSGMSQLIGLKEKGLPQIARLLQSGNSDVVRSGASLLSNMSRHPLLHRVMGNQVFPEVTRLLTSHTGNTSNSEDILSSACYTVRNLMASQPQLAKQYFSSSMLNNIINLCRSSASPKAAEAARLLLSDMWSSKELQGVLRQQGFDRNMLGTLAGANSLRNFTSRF

[15] = target: Glutamine--fructose-6-phosphate aminotransferase [isomerizing] 1 (Homo sapiens) (UniProt Q06210); assay: Binding affinity to GFPT1 in human NCI-H23 cells at 1 uM by mass spectrometry based pull down assay; assay type: cell-based
[16] = target: Thioredoxin-related transmembrane protein 1 (Homo sapiens) (UniProt Q9H3N1); assay: Binding affinity to TMX1 in human NCI-H358 cells at 1 uM by mass spectrometry based pull down assay; assay type: cell-based
Chain of Thioredoxin-related transmembrane protein 1 (Homo sapiens) (Q9H3N1 whole entry): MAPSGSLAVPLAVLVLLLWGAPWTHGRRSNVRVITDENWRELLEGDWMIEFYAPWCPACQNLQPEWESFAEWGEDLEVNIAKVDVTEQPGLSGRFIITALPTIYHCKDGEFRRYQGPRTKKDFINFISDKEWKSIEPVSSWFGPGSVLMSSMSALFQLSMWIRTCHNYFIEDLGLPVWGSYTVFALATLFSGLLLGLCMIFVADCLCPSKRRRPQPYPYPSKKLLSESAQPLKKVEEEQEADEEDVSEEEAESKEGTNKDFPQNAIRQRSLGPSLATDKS

[17] = target: Transcription intermediary factor 1-beta (Homo sapiens) (UniProt Q13263); assay: Binding affinity to TRIM28 in human NCI-H358 cells at 1 uM by mass spectrometry based pull down assay; assay type: cell-based

Chain of Activin receptor type-1 (Homo sapiens) (Q04771 whole entry, the tested form may be a part): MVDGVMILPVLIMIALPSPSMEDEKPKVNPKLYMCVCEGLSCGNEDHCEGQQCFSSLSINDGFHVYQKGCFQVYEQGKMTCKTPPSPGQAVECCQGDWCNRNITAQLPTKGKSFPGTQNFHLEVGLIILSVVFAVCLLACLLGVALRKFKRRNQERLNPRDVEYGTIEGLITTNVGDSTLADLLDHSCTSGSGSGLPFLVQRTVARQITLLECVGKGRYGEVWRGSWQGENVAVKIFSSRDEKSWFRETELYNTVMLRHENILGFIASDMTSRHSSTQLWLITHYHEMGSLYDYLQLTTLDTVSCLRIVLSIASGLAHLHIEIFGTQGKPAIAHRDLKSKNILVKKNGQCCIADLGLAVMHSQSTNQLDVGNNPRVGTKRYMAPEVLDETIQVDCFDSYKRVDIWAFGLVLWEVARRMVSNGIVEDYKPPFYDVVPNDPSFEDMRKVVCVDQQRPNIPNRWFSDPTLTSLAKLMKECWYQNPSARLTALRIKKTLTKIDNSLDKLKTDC

**Q.** `COc1cc(O)c2c(c1)/C=C/C[C@H](O)[C@H](O)C(=O)/C=C\C[C@H](C)OC2=O` was tested. Which Activity [1] did it give?
**A.** The Activity was 1.9%.

**Q.** `C=CC(=O)Nc1ccccc1Oc1nc(Nc2cnn(CCOC)c2)ncc1Cl` was tested. Which inhibition [2] did it give?
**A.** The inhibition was “Active”.

**Q.** For `C=CC(=O)Nc1ccccc1Nc1nc(Nc2ccc(N3CCN(C)CC3)cc2)ncc1Cl`, which inhibition [3] is on record?
**A.** The inhibition was 59.3%.

**Q.** For `C=CC(=O)Nc1ccccc1Nc1nc(Nc2ccc(N3CCN(CCOCCOCCOCCNC(=O)CCCC[C@@H]4SC[C@@H]5NC(=O)N[C@@H]54)CC3)cc2)ncc1Cl`, which Activity [4] is on record?
**A.** Its Activity is “Active”.

**Q.** And the Activity [5]?
**A.** Its Activity is “Active”.

**Q.** What about the Activity [6] of the same molecule?
**A.** Its Activity is “Active”.

**Q.** What about the Activity [7] of the same molecule?
**A.** The Activity was “Active”.

**Q.** And the Activity [8]?
**A.** Its Activity is “Active”.

**Q.** What about the Activity [9] of the same molecule?
**A.** Its Activity is “Active”.

**Q.** What about the Activity [10] of the same molecule?
**A.** The Activity was “Active”.

**Q.** What about the Activity [11] of the same molecule?
**A.** Its Activity is “Active”.

**Q.** And the Activity [12]?
**A.** Its Activity is “Active”.

**Q.** And the Activity [13]?
**A.** The Activity was “Active”.

**Q.** And the Activity [14]?
**A.** Its Activity is “Active”.

**Q.** And the Activity [15]?
**A.** Its Activity is “Active”.

**Q.** And the Activity [16]?
**A.** The Activity was “Active”.

**Q.** And the Activity [17]?
**A.** The Activity was “Active”.

From ChEMBL document CHEMBL4118021, “Studies of TAK1-centered polypharmacology with novel covalent TAK1 inhibitors” (Bioorg Med Chem, 2017)
